Test results published in ChEMBL document CHEMBL1143122, “Novel analogs of D-e-MAPP and B13. Part 1: synthesis and evaluation as potential anticancer agents” (Bioorg Med Chem, 2008).

Tests used:
SNB-75 = assay: Antiproliferative activity against human SNB75 cells after 48 hrs; assay type: functional; details: SNB-75, 48 h
Method in brief: (§1)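 NCI 60-cell screen. Cells were grown in RPMI 1640 with 5% FBS and 2 mM L-glutamine, then plated at 5,000–40,000 cells/well according to doubling time and preincubated for 24 h at 37 °C in 5% CO2. Compounds were dissolved in DMSO at 400× the top final concentration and tested at five 10-fold dilutions from 10−4 to 10−8 M for 48 h. Growth was read spectrophotometrically; GI50 is 50% net protein reduction.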

CCRF-CEM = assay: Antiproliferative activity against human CCRF-CEM cells after 48 hrs; assay type: functional; method in brief: as §1
HCT-116 = assay: Antiproliferative activity against human HCT116 cells after 48 hrs; assay type: functional; details: HCT-116, 48 h; method in brief: as §1
LOX IMVI = assay: Antiproliferative activity against human LOXIMVI cells after 48 hrs; assay type: functional; method in brief: as §1
SW-620 = assay: Antiproliferative activity against human SW620 cells after 48 hrs; assay type: functional; details: SW-620, 48 h
Method in brief: (§2)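 NCI 60-cell-line screen. Lines grown in RPMI 1640 with 5% fetal bovine serum and 2 mM L-glutamine, plated at 5,000–40,000 cells/well according to doubling time, left 24 h at 37 °C in 5% CO2. Drug stocks in DMSO at 400-fold the top final concentration. Five 10-fold dilutions, 10−4 to 10−8 M, incubated 48 h. Growth read spectrophotometrically as net protein; GI50 taken as 50% reduction.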

SK-MEL-2 = assay: Antiproliferative activity against human SKMEL2 cells after 48 hrs; assay type: functional; details: SK-MEL-2, 48 h; method in brief: as §1
Malme-3M = assay: Antiproliferative activity against human MALME3M cells after 48 hrs; assay type: functional; method in brief: as §1
NCI-H522 = assay: Antiproliferative activity against human NCI-H522 cells after 48 hrs; assay type: functional; details: NCI-H522, 48 h; method in brief: as §1
IGROV-1 = assay: Antiproliferative activity against human IGROV1 cells after 48 hrs; assay type: functional; details: IGROV-1, 48 h; method in brief: as §1
HOP-62 = assay: Antiproliferative activity against human HOP62 cells after 48 hrs; assay type: functional; details: HOP-62, 48 h; method in brief: as §1
K562 = assay: Antiproliferative activity against human K562 cells after 48 hrs; assay type: functional; details: K562, 48 h; method in brief: as §1
OVCAR-8 = assay: Antiproliferative activity against human OVCAR8 cells after 48 hrs; assay type: functional; details: OVCAR-8, 48 h; method in brief: as §1
SN12C = assay: Antiproliferative activity against human SN12C cells after 48 hrs; assay type: functional; method in brief: as §1
786-0 = assay: Antiproliferative activity against human 786-0 cells after 48 hrs; assay type: functional; details: 786-0, 48 h; method in brief: as §1
TK-10 = assay: Antiproliferative activity against human TK10 cells after 48 hrs; assay type: functional; details: TK-10, 48 h; method in brief: as §2
A498 = assay: Antiproliferative activity against human A498 cells after 48 hrs; assay type: functional; details: A498, 48 h; method in brief: as §1
[1] = Antiproliferative activity against human […] cells after 48 hrs; assay type: functional; method in brief: as §1
SK-MEL-5 = assay: Antiproliferative activity against human SKMEL5 cells after 48 hrs; assay type: functional; details: SK-MEL-5, 48 h; method in brief: as §1
ACHN = assay: Antiproliferative activity against human ACHN cells after 48 hrs; assay type: functional; method in brief: as §1
HOP-92 = assay: Antiproliferative activity against human HOP92 cells after 48 hrs; assay type: functional; details: HOP-92, 48 h; method in brief: as §1
MCF7 = assay: Drug level in human MCF7 cells at 10 uM per 10^6 cells after 0.5 hrs; assay type: ADME, cell-based; details: mcf7, 0.5 h
Method in brief: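 MCF7 cells kept in RPMI 1640 with 10% fetal calf serum at 37 °C, 5% CO2, then treated with 10 μM analog. Intracellular analog measured over time by HPLC-MS in positive-ion MRM mode. Quantified against calibration curves made by spiking an artificial matrix with standards plus internal standard, using analyte/IS peak-area ratios and linear regression. Reported as pmol per 1×10^6 cells.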

KM12 = assay: Antiproliferative activity against human KM12 cells after 48 hrs; assay type: functional; details: Homo sapiens, KM12, 48 h; method in brief: as §1
[2] = Antiproliferative activity against human HL60(TB) cells after 48 hrs; assay type: functional, HL-60(TB); details: HL-60, 48 h
Method in brief: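 NCI 60-line panel screen: cells grown in RPMI 1640 with 5% fetal bovine serum and 2 mM L-glutamine, plated at 5,000–40,000 cells/well by doubling time, and preincubated 24 h at 37 °C in 5% CO2. Drugs were solubilised in DMSO at 400-fold the final maximum and tested at five 10-fold dilutions from 10−4 to 10−8 M for 48 h. Net protein was read spectrophotometrically, and the concentration giving 50% reduction was reported as log10 GI50.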

HCC 2998 = assay: Antiproliferative activity against human HCC2998 cells after 48 hrs; assay type: functional; details: HCC 2998, 48 h; method in brief: as §1
NCI-H460 = assay: Antiproliferative activity against human NCI-H460 cells after 48 hrs; assay type: functional; details: NCI-H460, 48 h; method in brief: as §1
SF-295 = assay: Antiproliferative activity against human SF295 cells after 48 hrs; assay type: functional; details: SF-295, 48 h; method in brief: as §1
UACC-62 = assay: Antiproliferative activity against human UACC62 cells after 48 hrs; assay type: functional; details: UACC-62, 48 h; method in brief: as §2
[3] = read-out: Log LC50 (the source's name) (converted)

## CCCCCCCCCCCCCCN[C@H](CO)[C@H](O)c1ccc([N+](=O)[O-])cc1.Cl
SNB-75
  GI50: 3.98 µM
SNB-75; [3]
  CC50: 60.3 µM
SNB-75; read-out: Log TGI (converted)
  TGI: 26.9 µM
CCRF-CEM
  GI50: 2 µM
CCRF-CEM; read-out: Log TGI (converted)
  TGI: 3.98 µM
HCT-116
  GI50: 1.95 µM
  LC50: 6.17 µM
HCT-116; read-out: Log TGI (converted)
  TGI: 3.47 µM
LOX IMVI
  GI50: 1.74 µM
  LC50: 6.03 µM
LOX IMVI; read-out: Log TGI (converted)
  TGI: 3.24 µM
SW-620
  GI50: 2 µM
  LC50 (concentration killing 50% of cells): 100 µM
SW-620; read-out: Log TGI (converted)
  TGI: 4.68 µM
SK-MEL-2
  GI50: 3.31 µM
  LC50: > 100 µM
SK-MEL-2; read-out: Log TGI (converted)
  TGI: 8.13 µM
Malme-3M
  GI50: 2.45 µM
  LC50: 9.55 µM
Malme-3M; read-out: Log TGI (converted)
  TGI: 4.9 µM
NCI-H522
  GI50: 2 µM
NCI-H522; read-out: Log TGI (converted)
  TGI: 3.98 µM
IGROV-1
  GI50: 1.91 µM
IGROV-1; read-out: Log TGI (converted)
  TGI: 3.63 µM
HOP-62
  GI50: 1.91 µM
HOP-62; [3]
  CC50: 6.31 µM
HOP-62; read-out: Log TGI (converted)
  TGI: 3.47 µM
K562
  GI50: 1.86 µM
  LC50: 7.76 µM
K562; read-out: Log TGI (converted)
  TGI: 3.8 µM
OVCAR-8
  GI50: 2.29 µM
OVCAR-8; [3]
  CC50: > 100 µM
OVCAR-8; read-out: Log TGI (converted)
  TGI: 5.62 µM
SN12C
  GI50: 2.19 µM
  LC50 (50% net cell kill): > 100 µM
SN12C; read-out: Log TGI (converted)
  TGI: 4.79 µM
786-0
  GI50: 1.62 µM
786-0; [3]
  CC50: 5.75 µM
786-0; read-out: Log TGI (converted)
  TGI: 3.09 µM
TK-10
  GI50: 10.5 µM
TK-10; [3]
  CC50: 66.1 µM
TK-10; read-out: Log TGI (converted)
  TGI: 26.3 µM
A498
  GI50: 6.76 µM
A498; [3]
  CC50: 93.3 µM
A498; read-out: Log TGI (converted)
  TGI: 26.9 µM
[1]
  GI50: 2 µM
  LC50: 8.91 µM
[1]; read-out: Log TGI (converted)
  TGI: 4.27 µM
SK-MEL-5
  GI50: 2.45 µM
SK-MEL-5; [3]
  CC50: > 100 µM
SK-MEL-5; read-out: Log TGI (converted)
  TGI: 7.08 µM
ACHN
  GI50: 1.86 µM
ACHN; [3]
  CC50: 6.17 µM
ACHN; read-out: Log TGI (converted)
  TGI: 3.39 µM
HOP-92
  GI50: 1.26 µM
  LC50: 6.17 µM
HOP-92; read-out: Log TGI (converted)
  TGI: 2.75 µM
MCF7
  Drug uptake: 3600 pmol
KM12
  GI50: 1.86 µM
KM12; [3]
  CC50: 6.17 µM
KM12; read-out: Log TGI (converted)
  TGI: 3.39 µM
[2]
  GI50: 2.04 µM
  LC50: 15.1 µM
[2]; read-out: Log TGI (converted)
  TGI: 4.79 µM
HCC 2998
  GI50: 2.4 µM
HCC 2998; [3]
  CC50: 29.5 µM
HCC 2998; read-out: Log TGI (converted)
  TGI: 5.62 µM
NCI-H460
  GI50: 1.91 µM
NCI-H460; read-out: Log TGI (converted)
  TGI: 3.55 µM
SF-295
  GI50: 2.24 µM
  LC50: 9.77 µM
SF-295; read-out: Log TGI (converted)
  TGI: 4.68 µM
UACC-62
  GI50: 6.46 µM
  LC50: 75.9 µM
UACC-62; read-out: Log TGI (converted)
  TGI: 24 µM
